Legend:
Rattus norvegicus [1] = experiment: Blood pressure of the urethane-anesthetized normotensive Wistar rat was tested 60 min after inducing the compound on dose of 1.0 mg/kg; format: functional
How it was run: (§1)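 Urethane-anesthetized normotensive Wistar rats given a single iv injection at 1.0 mg/kg. Blood pressure (mmHg) and heart rate (beats/min) recorded, and the change reported at 5, 10, 15, 30 and 60 min after dosing. Saline-injected controls. Mean ± SE, n = 8. Significance versus saline by analysis of variance.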

Rattus norvegicus [2] = experiment: Blood pressure of the urethane-anesthetized normotensive Wistar rat was tested 30 min after inducing the compound on dose of 1.0 mg/kg; format: functional; how it was run: as §1
Rattus norvegicus [3] = experiment: Heart rate of the urethane-anesthetized normotensive Wistar rat was tested 30 min after inducing the compound on dose of 1.0 mg/kg; format: functional; how it was run: as §1
Rattus norvegicus [4] = experiment: Heart rate of the urethane-anesthetized normotensive Wistar rat was tested 5 min after inducing the compound on dose of 1.0 mg/kg; format: functional; how it was run: as §1
Rattus norvegicus [5] = experiment: Heart rate of the urethane-anesthetized normotensive Wistar rat was tested 10 min after inducing the compound on dose of 1.0 mg/kg; format: functional; how it was run: as §1
Cavia porcellus [6] = species: Cavia porcellus; experiment: Positive inotropic effect was evaluated on atrial muscles of the guinea pig; format: functional, Muscle tissue; details: for Kb: Cavia porcellus, Muscle tissue, read-out: pA2 (converted)
Cavia porcellus [7] = species: Cavia porcellus; experiment: Positive chronotropic effect was evaluated on atrial muscles of the guinea pig; format: functional, Muscle tissue; details: for Kb: Cavia porcellus, Muscle tissue, read-out: pA2 (converted)
Rattus norvegicus [8] = experiment: Heart rate of the urethane-anesthetized normotensive Wistar rat was tested 15 min after inducing the compound on dose of 1.0 mg/kg; format: functional; how it was run: as §1
Rattus norvegicus [9] = experiment: Blood pressure of the urethane-anesthetized normotensive Wistar rat was tested 15 min after inducing the compound on dose of 1.0 mg/kg; format: functional; how it was run: as §1
Rattus norvegicus [10] = experiment: Blood pressure of the urethane-anesthetized normotensive Wistar rat was tested 10 min after inducing the compound on dose of 1.0 mg/kg; format: functional; how it was run: as §1
Rattus norvegicus [11] = experiment: Heart rate of the urethane-anesthetized normotensive Wistar rat was tested 60 min after inducing the compound on dose of 1.0 mg/kg; format: functional; how it was run: as §1
Rattus norvegicus [12] = experiment: Blood pressure of the urethane-anesthetized normotensive Wistar rat was tested 5 min after inducing the compound on dose of 1.0 mg/kg; format: functional; how it was run: as §1
Rattus norvegicus [13] = experiment: Change in blood pressure was tested by inducing ia injection at a dose 0.01 mg/kg in rat; format: functional; details: route intra-arterial
How it was run: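 Urethane-anaesthetised normotensive Wistar rats; single intra-arterial bolus via the superficial epigastric artery. Read-out is the depressor change in systemic blood pressure in mmHg. Data are means ± SE, n = 8, analysed by ANOVA.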

Rattus norvegicus [14] = experiment: Minimum dose of iv injection that shows vagus reflex and a heart rate decrease of 50 beats/min in non-vagotomized rats; format: functional
How it was run: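 Non-vagotomized rats given increasing iv doses. The value is the lowest dose (mg/kg) that elicits a vagus reflex with a heart-rate fall of 50 beats/min. Compounds were scored ineffective if no such response occurred below 3 mg/kg. n = 8.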

Rattus norvegicus [15] = experiment: Change in blood pressure was tested by inducing ia injection at a dose 0.1 mg/kg in rat; format: functional; details: route intra-arterial

Structure (SMILES) | BP (Rattus norvegicus [1]) [mmHg] | BP (Rattus norvegicus [2]) [mmHg] | HR (Rattus norvegicus [3]) [beats min-1] | HR (Rattus norvegicus [4]) [beats min-1] | HR (Rattus norvegicus [5]) [beats min-1] | Kb (Cavia porcellus [6]) [nM] | Kb (Cavia porcellus [7]) [nM] | HR (Rattus norvegicus [8]) [beats min-1] | BP (Rattus norvegicus [9]) [mmHg] | BP (Rattus norvegicus [10]) [mmHg] | HR (Rattus norvegicus [11]) [beats min-1] | BP (Rattus norvegicus [12]) [mmHg] | also measured
CCCCCCCCC(=O)NCc1ccc(OCC(O)CNCC(C)C)c(OC)c1 (configuration not stated) | 0.25 | 2 | 4.13 | -39.88 | -35.25 | 26.9 | 117 | -27.13 | 1.63 | 1.63 | 3.13 | -2.75 | 
CCCCCCCCC(=O)NCc1ccc(OCC(O)CNCC)c(OC)c1 (configuration not stated) | 1.88 | -2.44 | -21.11 | -38.33 | -32.22 | 53.7 | 117 | -28 | 1.11 | 2.56 | 2.56 | 7.44 | 
CCCCCCCCC(=O)NCc1ccc(OCC(O)CNC2CC2)c(OC)c1 (configuration not stated) | 2.22 | 3.67 | -11.89 | -47.67 | -38.89 |  |  | -23.67 | 3.89 | 3.11 | -2.67 | -0.11 | 
CCCCCCCCC(=O)NCc1ccc(OCC(O)CNCCCCCC)c(OC)c1 (configuration not stated) | 1.89 | -2.11 | -12.67 | -35.56 | -24.11 | 66.1 | 933 | -14.89 | -4.44 | -2.89 | -8 | -2.22 | 
CCCCCCCCC(=O)NCc1ccc(OCC(O)CNC2CCCCC2)c(OC)c1 (configuration not stated) | 0.67 | 1.33 | -1.78 | -32.33 | -28.44 |  |  | -11.67 | -3.67 | -4.22 | 2.78 | -4.11 | 
CCCCCCCCC(=O)NCc1ccc(OCC(O)CNCCC)c(OC)c1 (stereo in doubt; 6) |  |  |  |  |  | 25.1 | 93.3 |  |  |  |  |  | BP (Rattus norvegicus [1]; 1 mg/kg): 4.78 mmHg; BP (Rattus norvegicus [2]; 1 mg/kg): -1.11 mmHg; HR (Rattus norvegicus [3]; 1 mg/kg): -5 beats min-1; HR (Rattus norvegicus [4]; 1 mg/kg): -36.78 beats min-1; HR (Rattus norvegicus [5]; 1 mg/kg): -28.22 beats min-1; HR (Rattus norvegicus [8]; 1 mg/kg): -19.89 beats min-1; BP (Rattus norvegicus [9]; 1 mg/kg): -1.89 mmHg; BP (Rattus norvegicus [10]; 1 mg/kg): -2.67 mmHg; HR (Rattus norvegicus [11]; 1 mg/kg): -7.56 beats min-1; BP (Rattus norvegicus [12]; 1 mg/kg): -1.56 mmHg
CCCCCCCCC(=O)NCc1ccc(O)c(OC)c1 [NONIVAMIDE] |  |  |  |  |  |  |  |  |  |  |  |  | BP (Rattus norvegicus [13]): -28.3 mmHg; Dose (Rattus norvegicus [14]): 0.005 mg/kg
CCCCCCCCC(=O)NCc1ccc(OCC(O)CNC(C)C)c(OC)c1 (configuration not stated) | -1.33 | -6.67 | -32.67 | -50.22 | -40.78 | 8.51 | 17 | -35.44 | -2.89 | -1.22 | -20 | -0.44 | 
CCCCCCCCC(=O)NCc1ccc(OCC(O)CNC(C)CC)c(OC)c1 (configuration not stated) | 1.22 | -0.88 | -25.11 | -38.56 | -35.44 | 22.4 | 120 | -32.33 | 3.33 | 4.89 | -9.56 | 4.11 | 
CCCCCCCCC(=O)NCc1ccc(OCC(O)CNC(C)(C)C)c(OC)c1 (configuration not stated) | 4.63 | 1.25 | -24.88 | -45 | -37.75 | 15.8 | 39.8 | -29.5 | 2.38 | 3.38 | -18.5 | 3.13 | 
CCCCCCCCC(=O)NCc1ccc(OCC(O)CNCCCCC)c(OC)c1 (configuration not stated) | 2.44 | 3.67 | -5.78 | -25.11 | -23.33 | 28.2 | 64.6 | -10.22 | -0.88 | -1.67 | -6.56 | -4.67 | 
CCCCCCCCC(=O)NCc1ccc(OCCN(C)C)c(OC)c1 |  |  |  |  |  |  |  |  |  |  |  |  | BP (Rattus norvegicus [15]): -21.6 mmHg; Dose (Rattus norvegicus [14]): 0.5 mg/kg
CCCCCCCCC(=O)NCc1ccc(OCC(O)CNCCCC)c(OC)c1 (configuration not stated) | 3.33 | 0.11 | -15.33 | -40 | -33.78 | 53.7 | 58.9 | -26.22 | -1.22 | -1.22 | -3.67 | -0.22 | 
CC(C)NCC(O)COc1cccc2ccccc12 (configuration not stated) [PROPRANOLOL] | 2.17 | -4.67 | -62.57 | -57.28 | -63.85 |  |  | -65.28 | -6.5 | -6.33 | -52.14 | -2.83 | 
CCCCCCCCC(=O)NCc1ccc(OCCO)c(OC)c1 |  |  |  |  |  |  |  |  |  |  |  |  | BP (Rattus norvegicus [15]): -44.2 mmHg; Dose (Rattus norvegicus [14]): 0.3 mg/kg
COc1cc(CNC(=O)CCCC/C=C/C(C)C)ccc1O [CAPSAICIN] |  |  |  |  |  |  |  |  |  |  |  |  | BP (Rattus norvegicus [13]): -49.5 mmHg; Dose (Rattus norvegicus [14]): 0.001 mg/kg
CCCCCCCCC(=O)NCc1ccc(OCC(O)CNCCC)c(OC)c1 (stereo in doubt; 8) |  |  |  |  |  |  |  |  |  |  |  |  | BP (Rattus norvegicus [1]; 1 mg/kg): -0.56 mmHg; BP (Rattus norvegicus [2]; 1 mg/kg): -2.44 mmHg; HR (Rattus norvegicus [3]; 1 mg/kg): -14.11 beats min-1; HR (Rattus norvegicus [4]; 1 mg/kg): -42.56 beats min-1; HR (Rattus norvegicus [5]; 1 mg/kg): -35.33 beats min-1; pA2 (Cavia porcellus [6]): 7.75; pA2 (Cavia porcellus [7]): 6.79; HR (Rattus norvegicus [8]; 1 mg/kg): -32 beats min-1; BP (Rattus norvegicus [9]; 1 mg/kg): -3.11 mmHg; BP (Rattus norvegicus [10]; 1 mg/kg): -2.56 mmHg; HR (Rattus norvegicus [11]; 1 mg/kg): -6.89 beats min-1; BP (Rattus norvegicus [12]; 1 mg/kg): -1.78 mmHg
CCCCCCCCC(=O)NCc1ccc(OCCN(CC)CC)c(OC)c1 |  |  |  |  |  |  |  |  |  |  |  |  | BP (Rattus norvegicus [15]): -15 mmHg; Dose (Rattus norvegicus [14]): 0.5 mg/kg
CCCCCCCCC(=O)NCc1ccc(OCC(O)CNC)c(OC)c1 (configuration not stated) | 0.78 | 1.89 | 14.56 | -34.56 | -17.33 | 74.1 | 295 | -12.22 | -0.56 | -0.22 | 4.78 | -1.11 | 

From ChEMBL document CHEMBL1127688, “Guaiacoxypropanolamine derivatives of capsaicin: a new family of beta-adrenoceptor blockers with intrinsic cardiotonic properties” (J Med Chem, 1994)
